Results on three molecules are retold here after paper PMC8286830 (Biochemical Journal, 2021).

Where “and” joins values, the source holds several entries; their conditions need not be identical. Identical values can stand only once. Entries after “also recorded” stand apart in the source; their conditions may differ.

For series [1], the system named is N-TgCEN1. Put plainly: Turbidimetry at 340 nm, N-TgCEN1. It is filed as physicochemical, Toxoplasma gondii. The following applies: 20 µM, 1 mM CaCl2, 20 mM KCl pH 7.5, 37°C. Summed up: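 Recombinant N-domain (1–94) or C-domain (95–169), Ni-affinity purified. A340 followed over time in a 1 cm cuvette. Standard conditions: 20 µM protein, 20 mM Tris–HCl, 20 mM KCl pH 7.5, 1 mM CaCl2, 37°C. Conditions also varied: CaCl2 0–2 mM, temperature 4–45°C, protein 5–50 µM, KCl 0–150 mM, or 600 µM ANS added.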

Series [2] concerns N-TgCEN1. Kind of series: DLS particle size of N-TgCEN1. It counts as physicochemical, Toxoplasma gondii. The following applies: 10 µM. Summed up:
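Domains produced in E. coli Rosetta: N-domain residues 1–94 and C-domain 95–169. […] 10 µM protein in 20 mM Tris–HCl pH 7.5, 1 mM CaCl2, at selected KCl concentrations or with 600 µM ANS. Samples centrifuged at 21 000 g for ≥30 min; filtered buffers. Hydrodynamic diameter reported as number distribution (633 nm laser, 173°).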

The test system of series [3] is TgCEN1. Kind of series: Turbidimetry at 340 nm, TgCEN1 self-assembly. It is filed as physicochemical, Toxoplasma gondii. Summed up: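 Full-length protein (E. coli Rosetta) at 20 µM in 20 mM Tris–HCl, 20 mM KCl pH 7.5, 37°C, A340 recorded versus time. Run with 1 mM CaCl2, with 1 mM EGTA, or with EGTA added to Ca2+-saturated protein. Ca2+ series 5–2000 µM, read at 25 min versus metal/protein ratio. Also varied: temperature 4–45°C, protein 5–50 µM, KCl 0–150 mM, and 600 µM ANS.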

Series [4] relates to TgCEN1. Put plainly: DLS particle size of TgCEN1. It is filed as physicochemical, Toxoplasma gondii.
The test system of series [5] is TgCEN1. Put plainly: DLS thermal ramping of TgCEN1. It is filed as physicochemical, Toxoplasma gondii. The following applies: 5 µM protein, 1 mM CaCl2, pH 7.5. In a few lines: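 Full-length recombinant protein (E. coli Rosetta) at 5 µM with 1 mM CaCl2 in 20 mM Tris–HCl, 20 mM KCl pH 7.5, clarified by centrifugation. Temperature stepped from 15 to 45°C in 1°C increments, with DLS size measured at each step. Z-average (intensity-weighted mean hydrodynamic size) recorded; midpoint from logistic fit.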

For series [6] the following is noted: via N-terminal EF-hands, in vitro; cited from earlier work.
Series [7] addresses T1, Δ21TgCEN1 (Toxoplasma gondii, UniProt A0A125YHX7).
T1 sequence (A0A125YHX7 22-169): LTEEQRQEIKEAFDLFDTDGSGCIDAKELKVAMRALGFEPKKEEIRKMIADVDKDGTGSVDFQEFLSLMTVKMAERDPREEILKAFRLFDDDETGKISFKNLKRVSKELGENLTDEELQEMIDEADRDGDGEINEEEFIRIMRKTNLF
Kind of series: Turbidimetry at 340 nm, Δ21TgCEN1. It is filed as physicochemical. In a few lines: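 Construct lacking residues 1–21 (E. coli Rosetta) at 20 µM in 20 mM Tris–HCl, 20 mM KCl pH 7.5, 1 mM CaCl2, 37°C. A340 followed over time, before and after adding 50 µM synthetic N-terminal peptide (residues 1–21). Peptide alone with CaCl2 run as a control trace.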

Series [8] concerns the target T1, Δ21TgCEN1. Kind of series: DLS particle size / count rate of Δ21TgCEN1. It is filed as physicochemical. The following applies: all other conditions: temperature, protein concentration, KCl, ANS. In a few lines: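 Recombinant tag-free Δ21TgCEN1 from E. coli Rosetta (Ni affinity, TEV cleavage). For DLS, 10 µM protein in 20 mM Tris–HCl, 20 mM KCl pH 7.5 with 1 mM CaCl2 at 37°C was spun at 21 000 g for ≥30 min, then measured before and after adding 50 µM N21 peptide. Diameter was reported as number distribution. In parallel, A340 turbidity of 20 µM protein was followed over time.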

B1: N-TgCEN1: N-terminal domain of TgCEN1, 1–94 aa (protein)
chain: MHSRKGASSLPRGRGAGKKTELTEEQRQEIKEAFDLFDTDGSGCIDAKELKVAMRALGFEPKKEEIRKMIADVDKDGTGSVDFQEFLSLMTVKM
modifications: left off: His tag (from the Nickel affinity chromatography), end not stated, cleaved
Take B1: the “turbidity at 340 nm” value in the series on N-TgCEN1 [1] is reported as “no turbidity changes at 340 nm”. Moreover, in the series on N-TgCEN1 [2] (1 mM CaCl2, 20 mM Tris–HCl, 20 mM KCl pH 7.5), the particle diameter was determined as 250 ± 1 nm. Further, the “association at high ionic strength” value in the series with N-TgCEN1 [2] (selected KCl concentrations, 1 mM CaCl2, DLS) was “inhibition of association process”.

B2: TgCEN1: centrin isoform 1 from Toxoplasma gondii, full-length, overexpressed in E. coli (protein)
chain: MHSRKGASSLPRGRGAGKKTELTEEQRQEIKEAFDLFDTDGSGCIDAKELKVAMRALGFEPKKEEIRKMIADVDKDGTGSVDFQEFLSLMTVKMAERDPREEILKAFRLFDDDETGKISFKNLKRVSKELGENLTDEELQEMIDEADRDGDGEINEEEFIRIMRKTNLF
As for B2, in the series on TgCEN1 [3] (0–150 mM KCl, 20 mM Tris–HCl pH 7.5, 1 mM CaCl2, 37°C), the “self-assembly at high ionic strength (turbidity at 340 nm)” value is recorded as “clear inhibition of self-assembly process at high ionic strength”. Also, the “turbidity at 340 nm” value with TgCEN1 [3] (20 µM, 1 mM CaCl2, 20 mM Tris–HCl, 20 mM KCl pH 7.5, 37°C) is “clear increase in turbidity”; in the series on TgCEN1 [3] (EGTA added to Ca^2+-saturated TgCEN1, 20 µM, pH 7.5, 37°C), “significantly reduced”. Further, in the series with TgCEN1 [3] (Mg^2+ up to 10 mM, data not shown), the “turbidity change on Mg^2+ addition” value was “No changes in the turbidity profiles”. Moreover, the “self-assembly rate and plateau (turbidity at 340 nm)” value with TgCEN1 [3] (increasing TgCEN1 concentration (5–50 µM), 1 mM CaCl2, 37°C) is “faster self-assembly process and a higher plateau”; in the series on TgCEN1 [3] (increasing temperature (4–45°C), 1 mM CaCl2), “increase in the slope of the growth phase at 340 nm and a higher plateau”. Also, the “light scattering below threshold concentration” value in the series on TgCEN1 [3] (protein concentrations less than 5 µM) was “Low light scattering”. In addition, the hydrodynamic diameter was 570 ± 5 nm and ~570 nm with TgCEN1 [4] (10 µM, 1 mM CaCl2, 20 mM Tris–HCl, 20 mM KCl pH 7.5, 37°C, DLS number distribution, no additive); roughly 7 nm in the series on TgCEN1 [4] (high ionic strength (KCl), 20 mM Tris–HCl pH 7.5, 1 mM CaCl2, 37°C); 600–800 nm in the series on TgCEN1 [4] (low salt concentrations, 20 mM Tris–HCl pH 7.5, 1 mM CaCl2, 37°C). Moreover, the number-averaged hydrodynamic diameter in the series on TgCEN1 [4] (10 µM, absence of Ca^2+ (1 mM EGTA), 20 mM Tris–HCl, 20 mM KCl pH 7.5, 37°C, DLS number distribution) was found to be 7.54 ± 0.01 nm. For the same molecule, the association state entry in the series on TgCEN1 [4] (150 mM KCl, 1 mM CaCl2, 37°C) is on record as “monomeric in solution”. Besides, the z-average hydrodynamic diameter in the series on TgCEN1 [5] (15°C) is roughly 230 nm; in the series with TgCEN1 [5] (45°C) it was roughly 470 nm. The “Ca^2+ ions bound” value in series [6] is reported as “two Ca^2+ ions; also recorded: two high affinity Ca^2+-binding sites in the N-lobe”.

B3: Δ21TgCEN1: truncated variant of TgCEN1 lacking the first 21 residues (22–169) (protein)
chain: T1 sequence (A0A125YHX7 22-169)
B3: in the series with Δ21TgCEN1 [7] (1 mM CaCl2, same conditions as full-length (20 µM, 37°C, pH 7.5)), the “turbidity at 340 nm” value was “no changes in turbidity at 340 nm”. In the series with Δ21TgCEN1 [7] (removal of the first 21 residues, Ca^2+), the self-assembly process entry is on record as “completely abolished”. Besides, the “turbidity or size distribution changes” value with Δ21TgCEN1 [8] is listed as “No changes in turbidity or size distribution”.
